Published values from different studies.
Lines come from different studies, so protocols differ.
Target: Misshapen-like kinase 1 (MINK1, Homo sapiens, UniProt Q8N4C8)

O=C(Nc1cccnn1)N1CC(C/C=C/c2cncc(Oc3ccc(C(F)(F)F)cn3)n2)C1 — remaining binding (cell-free assay, competition with immobilised ligand; 1 µM): 100%
C[C@@H](c1ccc(-n2cnc3c(N)ncnc32)cc1)N1CCc2nn(C)c(Cc3ccccc3)c2C1=O — remaining binding (binding, competition with immobilised ligand; 0.1 µM): 88%
FC(F)(F)Oc1cccc(-c2cnc3ccc(-c4ccncc4)nn23)c1 — remaining binding (binding, competition with immobilised ligand; 5 µM): 7.2%
O=C(NCCCN1CCOCC1)c1ccc(Nc2nccc(-c3cc4ccccc4s3)n2)cc1 — remaining binding (binding, competition with immobilised ligand; 1 µM): 46%
O=C(NCC1CCOCC1)c1n[nH]cc1NC(=O)c1c(F)cccc1F — remaining binding (binding, competition with immobilised ligand; 1 µM): 77%
COc1cnc(Nc2cccc(S(N)(=O)=O)c2)nc1N1CCN(c2ccccc2)CC1 — remaining binding (binding, competition with immobilised ligand; 1 µM): 76%
O=C(c1ccc(Nc2ncc(Cl)c(-c3cc4ccccc4s3)n2)cc1)N1CCC(N2CCCC2)CC1 — remaining binding (binding, competition with immobilised ligand; 1 µM): 42%
N[C@H]1CCN(c2nccc(-c3cnn4ncccc34)n2)C1 — remaining binding (binding; 1 µM): 100%
O=C(c1ccc(Nc2nccc(-c3cc4ccccc4s3)n2)cc1)N1CCC(N2CCCC2)CC1 — remaining binding (binding, competition with immobilised ligand; 1 µM): 57%
O=C(O)[C@H]1[C@H](Cn2nnc3ccccc3c2=O)CC[C@@H]1C(=O)c1ccc(OCCC2CCOCC2)cc1 — remaining binding (cell-free assay, competition with immobilised ligand; 1 µM): 100%
c1cncc(-c2cccc(Nc3nccc(NC4CCCCC4)n3)c2)c1 — remaining binding (binding, competition with immobilised ligand; 10 µM): 4.8%
CN(C)c1nccc(-c2cnc3ncccn23)n1 — remaining binding (binding; 1 µM): 82%
Cc1c[nH]c2nccc(Oc3c(F)cc(Nc4cc(Cl)nc(N)n4)cc3F)c12 — remaining binding (cell-free assay, competition with immobilised ligand; 0.1 µM): 100%
Cc1cnn2ncc(-c3ccnc(N(C)C)n3)c2c1 — remaining binding (binding; 1 µM): 92%
N#Cc1ccc(Nc2ccc3[nH]c(=O)[nH]c3c2)c(Cl)c1 — remaining binding (cell-free assay, competition with immobilised ligand; 1 µM): 91%
Nc1ncc2c(n1)-c1c([nH]c3ccc(C#CC4CC4)cc13)CCCC2 — remaining binding (binding, competition with immobilised ligand; 1 µM): 94%
COc1ccnn2ncc(-c3ccnc(N(C)C)n3)c12 — remaining binding (binding; 1 µM): 81%
CCN1CCN(Cc2ccc(C(=O)Nc3ccc(C)c(Oc4ccc5c(c4)CC(=O)N5)c3)cc2C(F)(F)F)CC1 — remaining binding (binding, competition with immobilised ligand; 1 µM): 100%
CC(=O)C1=C(C)N(c2cccc(C(F)(F)F)c2)C(=O)N[C@@H]1c1ccc(C#N)nc1 — remaining binding (cell-free assay, competition with immobilised ligand; 1 µM): 100%
C[C@@H]1CCN(c2nccc(-c3cnn4ncccc34)n2)C1 — remaining binding (binding; 1 µM): 74%
O=C(Nc1cnc(Oc2ccc(F)cc2)nc1)N1CCc2ncccc2[C@@H]1c1ccc(F)cc1 — remaining binding (cell-free assay, competition with immobilised ligand; 1 µM): 100%
CN(C)c1nccc(-c2cnn3ncccc23)n1 — remaining binding (binding; 1 µM): 81%
